Reference: ChEMBL document CHEMBL4334435, “A focused structure-activity relationship study of psoralen-based immunoproteasome inhibitors” (Medchemcomm, 2019)
One block for each molecule: values may come before it. The source made the active and inactive calls. The calls are words filed in the database; no cut-off is given here.

What was measured:
[1] = target: T1, Proteasome subunit beta type-9 (Homo sapiens, UniProt P28065); assay: Inhibition of human immunoproteasome beta 1i subunit using Ac-PAL-AMC as substrate preincubated for 30 mins followed by substrate addition measured for 120 mins by fluorescence based assay
T1 sequence (P28065 whole entry): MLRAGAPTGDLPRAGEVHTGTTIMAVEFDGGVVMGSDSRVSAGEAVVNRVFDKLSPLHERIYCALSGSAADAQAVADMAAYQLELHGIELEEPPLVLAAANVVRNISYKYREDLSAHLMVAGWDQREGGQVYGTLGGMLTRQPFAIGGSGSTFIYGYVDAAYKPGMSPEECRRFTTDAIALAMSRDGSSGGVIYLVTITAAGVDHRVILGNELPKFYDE

[2] = target: T2, Proteasome subunit beta type-8 (Homo sapiens, UniProt P28062); assay: Inhibition of human immunoproteasome beta 5i subunit using Suc-LLVY-AMC as substrate preincubated for 30 mins followed by substrate addition and measured for 120 mins by fluorescence based assay
T2 sequence (P28062 whole entry): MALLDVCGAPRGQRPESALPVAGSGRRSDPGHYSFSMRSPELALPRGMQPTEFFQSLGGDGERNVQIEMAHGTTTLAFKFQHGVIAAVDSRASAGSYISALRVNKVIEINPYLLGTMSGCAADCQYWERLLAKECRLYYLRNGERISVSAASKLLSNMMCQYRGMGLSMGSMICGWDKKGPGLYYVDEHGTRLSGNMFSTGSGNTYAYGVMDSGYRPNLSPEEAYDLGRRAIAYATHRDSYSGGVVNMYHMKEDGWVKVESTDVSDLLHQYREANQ

[3] = target: T3, Proteasome subunit beta type-10 (Homo sapiens, UniProt P40306); assay: Inhibition of human immunoproteasome beta 2i subunit using Boc-LRR-AMC as substrate preincubated for 30 mins followed by substrate addition measured for 120 mins by fluorescence based assay
T3 sequence (P40306 whole entry): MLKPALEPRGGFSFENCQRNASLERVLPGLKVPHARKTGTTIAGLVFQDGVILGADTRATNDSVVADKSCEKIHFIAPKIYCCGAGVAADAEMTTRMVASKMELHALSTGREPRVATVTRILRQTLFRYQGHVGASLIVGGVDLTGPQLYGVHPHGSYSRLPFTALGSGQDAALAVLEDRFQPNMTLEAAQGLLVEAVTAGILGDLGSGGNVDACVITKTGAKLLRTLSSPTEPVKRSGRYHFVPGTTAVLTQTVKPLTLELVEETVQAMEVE

[4] = target: T4, Proteasome subunit beta type-9 (Homo sapiens) (UniProt P28065); assay: Inhibition of human immunoproteasome beta 1i subunit at 10 uM using Ac-PAL-AMC as substrate preincubated for 30 mins followed by substrate addition measured for 120 mins by fluorescence based assay
T4 sequence (whole entry): T1 sequence (P28065 whole entry)
Outline: (§1)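 Purified human immunoproteasome or constitutive proteasome subunit activities measured with fluorogenic substrates in presence of 10 μM compound; reported as residual activity.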

[5] = target: T5, Proteasome Macropain subunit MB1 (Homo sapiens, UniProt P28074); assay: Inhibition of human constitutive proteasome beta 5 subunit at 10 uM using Suc-LLVY-AMC as substrate preincubated for 30 mins followed by substrate addition measured for 120 mins by fluorescence based assay; details: 2 h; outline: as §1
T5 sequence (P28074 whole entry): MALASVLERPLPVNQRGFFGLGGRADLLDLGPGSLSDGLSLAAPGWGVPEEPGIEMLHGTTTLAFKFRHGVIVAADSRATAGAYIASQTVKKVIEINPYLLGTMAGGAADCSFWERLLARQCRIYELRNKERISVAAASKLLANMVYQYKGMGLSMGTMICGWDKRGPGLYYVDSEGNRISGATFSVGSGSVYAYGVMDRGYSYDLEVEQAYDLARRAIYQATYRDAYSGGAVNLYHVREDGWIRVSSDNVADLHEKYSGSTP

[6] = target: T5, Proteasome Macropain subunit MB1; assay: Inhibition of human constitutive proteasome beta 5 subunit using Suc-LLVY-AMC as substrate preincubated for 30 mins followed by substrate addition measured for 120 mins by fluorescence based assay
[7] = target: T6, Proteasome subunit beta type-10 (Homo sapiens) (UniProt P40306); assay: Inhibition of human immunoproteasome beta 2i subunit at 10 uM using Boc-LRR-AMC as substrate preincubated for 30 mins followed by substrate addition measured for 120 mins by fluorescence based assay; outline: as §1
T6 sequence (whole entry): T3 sequence (P40306 whole entry)

[8] = target: T7, Proteasome subunit beta type-8 (Homo sapiens) (UniProt P28062); assay: Inhibition of human immunoproteasome beta 5i subunit using Suc-LLVY-AMC as substrate assessed as residual activity at 10 uM preincubated for 30 mins followed by substrate addition measured for 120 mins by fluorescence based assay relative to control; outline: as §1
T7 sequence (whole entry): T2 sequence (P28062 whole entry)

[9] = target: T7, Proteasome subunit beta type-8 (Homo sapiens); assay: Inhibition of 20S immunoproteasome beta 5 chymotrypsin-like activity in human HeLa cell lysates using Suc-LLVY-AMC as substrate preincubated for 30 mins followed by substrate addition and measured for 90 mins by fluorescence based assay; format: subcellular; details: Lysate
Outline: (§2)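 Compounds incubated with cell lysates (HeLa: predominantly constitutive proteasome; THP-1: high immunoproteasome) and beta5 activity read with fluorogenic Suc-LLVY-AMC; IC50 determined.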

[10] = target: T7, Proteasome subunit beta type-8 (Homo sapiens); assay: Inhibition of 26S immunoproteasome beta 5 chymotrypsin-like activity in human HeLa intact cells using […] as substrate after 2 hrs by luciferase based assay; format: cell-based
PBMC [11] = assay: Inhibition of LPS-induced TNFalpha production in human PBMC at 10 uM preincubated for 1 hr followed by LPS addition and measured after 24 hrs by cytometric bead array-based FACS analysis; format: functional, cell-based
PBMC [12] = assay: Inhibition of LPS-induced IL-12p70 production in human PBMC at 10 uM preincubated for 1 hr followed by LPS addition and measured after 24 hrs by cytometric bead array-based FACS analysis; format: functional, cell-based
PBMC [13] = assay: Inhibition of LPS-induced IL-8 production in human PBMC at 10 uM preincubated for 1 hr followed by LPS addition and measured after 24 hrs by cytometric bead array-based FACS analysis; format: functional, cell-based
PBMC [14] = assay: Inhibition of LPS-induced IL-1beta production in human PBMC at 10 uM preincubated for 1 hr followed by LPS addition and measured after 24 hrs by cytometric bead array-based FACS analysis; format: functional, cell-based
[15] = target: T7, Proteasome subunit beta type-8 (Homo sapiens); assay: Time-dependent inhibition of human immunoproteasome beta 5i subunit assessed as increase in IC50 value using Suc-LLVY-AMC as substrate co-incubated with substrate without preincubation by fluorescence based analysis relative to 30 mins preincubated compound-treated control
Outline: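 IC50 against immunoproteasome beta5i (Suc-LLVY-AMC) determined without pre-incubating compound with enzyme before substrate addition, compared against pre-incubated assay.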

[16] = target: T2, Proteasome subunit beta type-8; assay: Inhibition of 20S immunoproteasome beta 5 chymotrypsin-like activity in human THP-1 cell lysates using Suc-LLVY-AMC as substrate preincubated for 30 mins followed by substrate addition and measured for 90 mins by fluorescence based assay; format: subcellular, Lysate; outline: as §2
PBMC [17] = assay: Inhibition of LPS-induced IL-10 secretion in human PBMC at 10 uM preincubated for 1 hr followed by LPS addition and measured after 24 hrs by cytometric bead array-based FACS analysis; format: functional, cell-based
PBMC [18] = assay: Inhibition of LPS-induced IL-6 secretion in human PBMC at 10 uM preincubated for 1 hr followed by LPS addition and measured after 24 hrs by cytometric bead array-based FACS analysis; format: functional, cell-based
[19] = target: T7, Proteasome subunit beta type-8 (Homo sapiens); assay: Inhibition of 26S immunoproteasome beta 5 chymotrypsin-like activity in human THP-1 intact cells using […] as substrate after 2 hrs by luciferase based assay; format: cell-based
Homo sapiens = species: Homo sapiens; assay: Selectivity ratio of IC50 for human constitutive proteasome beta 5 subunit to IC50 for human immunoproteasome beta 5i subunit
[20] = target: T7, Proteasome subunit beta type-8 (Homo sapiens); assay: Irreversible inhibition of human immunoproteasome beta 5i subunit assessed as recovery of enzyme activity at 1060 nM using Suc-LLVY-AMC as substrate preincubated for 30 mins followed by 100-fold diluted substrate addition by rapid dilution assay relative to control; design: scale not given: the % may be the effect or the level left

Structure (SMILES): Cc1c(-c2nsc(=O)o2)c(=O)oc2cc3occ(C4CCC4)c3cc12
IC50 [1]: Nd(Insoluble) | IC50 [2]: 433 nM | IC50 [3]: Nd(Insoluble) | inhibition [4]: inactive | inhibition (INH) [5]: Not Active | IC50 [6]: Nd(Insoluble) | inhibition [7]: inactive

Structure (SMILES): Cc1cccc(-c2coc3cc4oc(=O)c(-c5nsc(=O)o5)c(C)c4cc23)c1
IC50 [1]: Nd(Insoluble) | IC50 [2]: 365 nM | IC50 [3]: Nd(Insoluble) | inhibition [4]: inactive | inhibition (INH) [5]: Not Active | IC50 [6]: Nd(Insoluble) | inhibition [7]: inactive

Structure (SMILES): Cc1c(CCC(=O)ON2C(=O)CCC2=O)c(=O)oc2cc3occ(C4CCCCC4)c3cc12
IC50 [2]: 1830 nM

Structure (SMILES): Cc1c(CCC(=O)NCC#N)c(=O)oc2cc3occ(C4CCCCC4)c3cc12
Activity [8]: 102%

Structure (SMILES): Cc1c(CC(=O)N(C)CC#N)c(=O)oc2cc3occ(C4CCCCC4)c3cc12
Activity [8]: 101%

Structure (SMILES): Cc1c(CCC(=O)N(C)CC#N)c(=O)oc2cc3occ(C4CCCCC4)c3cc12
Activity [8]: 111%

Structure (SMILES): Cc1c(CC(=O)NCC#N)c(=O)oc2cc3occ(C4CCCCC4)c3cc12
Activity [8]: 99%

Structure (SMILES): Cc1c(CC(=O)ON2C(=O)CCC2=O)c(=O)oc2cc3occ(C4CCCCC4)c3cc12
Activity [8]: 62%

More lines, main results first:

IC50 [1]: Nd(Insoluble) | IC50 [2]: 351 nM | IC50 [3]: Nd(Insoluble) | inhibition [4]: inactive | inhibition (INH) [5]: Not Active | IC50 [6]: Nd(Insoluble) | inhibition [7]: inactive
Structure (SMILES): Cc1c(-c2nsc(=O)o2)c(=O)oc2cc3occ(-c4ccc(Br)cc4)c3cc12

inhibition [9]: Active | inhibition [10]: inactive | IC50 [1]: Nd(Insoluble) | IC50 [2]: 174 nM | IC50 [3]: Nd(Insoluble) | inhibition [4]: inactive | inhibition [15]: Active | IC50 [16]: 1530 nM | inhibition (INH) [5]: Not Active | IC50 [6]: Nd(Insoluble) | inhibition [7]: inactive | inhibition [19]: inactive
Structure (SMILES): CCc1ccc(-c2coc3cc4oc(=O)c(-c5nsc(=O)o5)c(C)c4cc23)cc1
inhibition (PBMC [11]): inactive | inhibition (PBMC [12]): inactive | inhibition (PBMC [13]): inactive | inhibition (PBMC [14]): inactive | inhibition (PBMC [17]): Active | inhibition (PBMC [18]): Active

IC50 [1]: Nd(Insoluble) | IC50 [2]: 227 nM | IC50 [3]: Nd(Insoluble) | inhibition [4]: inactive | inhibition (INH) [5]: Not Active | IC50 [6]: Nd(Insoluble) | inhibition [7]: inactive
Structure (SMILES): COc1ccccc1-c1coc2cc3oc(=O)c(-c4nsc(=O)o4)c(C)c3cc12

IC50 [1]: Nd(Insoluble) | IC50 [2]: 226 nM | IC50 [3]: Nd(Insoluble) | inhibition [4]: inactive | inhibition (INH) [5]: Not Active | IC50 [6]: Nd(Insoluble) | inhibition [7]: inactive
Structure (SMILES): COc1cccc(-c2coc3cc4oc(=O)c(-c5nsc(=O)o5)c(C)c4cc23)c1

IC50 [1]: Nd(Insoluble) | IC50 [2]: 200 nM | IC50 [3]: Nd(Insoluble) | inhibition [4]: inactive | inhibition (INH) [5]: Not Active | IC50 [6]: Nd(Insoluble) | inhibition [7]: inactive
Structure (SMILES): Cc1c(-c2nsc(=O)o2)c(=O)oc2cc3occ(-c4ccc(F)cc4)c3cc12

IC50 [1]: Nd(Insoluble) | IC50 [2]: 264 nM | IC50 [3]: Nd(Insoluble) | inhibition [4]: inactive | inhibition (INH) [5]: Not Active | IC50 [6]: Nd(Insoluble) | inhibition [7]: inactive
Structure (SMILES): Cc1c(-c2nsc(=O)o2)c(=O)oc2cc3occ(C4CCCC4)c3cc12

IC50 [2]: 13 nM | Ratio IC50 (Homo sapiens): 80
Structure (SMILES): Cc1c(-c2nsc(=O)o2)c(=O)oc2cc3occ(-c4ccccc4)c3cc12

IC50 [1]: Nd(Insoluble) | IC50 [2]: 141 nM | IC50 [3]: Nd(Insoluble) | inhibition [4]: inactive | inhibition [15]: Active | inhibition (INH) [5]: Not Active | IC50 [6]: Nd(Insoluble) | inhibition [7]: inactive
Structure (SMILES): Cc1c(-c2nsc(=O)o2)c(=O)oc2cc3occ(-c4cccs4)c3cc12

inhibition [9]: Active | inhibition [10]: inactive | IC50 [1]: Nd(Insoluble) | IC50 [2]: 106 nM | IC50 [3]: Nd(Insoluble) | inhibition [4]: inactive | Activity [20]: 22% | inhibition [15]: Active | IC50 [16]: 1010 nM | inhibition (INH) [5]: Not Active | IC50 [6]: Nd(Insoluble) | inhibition [7]: inactive | inhibition [19]: inactive
Structure (SMILES): Cc1c(-c2nsc(=O)o2)c(=O)oc2cc3occ(C4CCCCC4)c3cc12
inhibition (PBMC [11]): inactive | inhibition (PBMC [12]): inactive | inhibition (PBMC [13]): inactive | inhibition (PBMC [14]): inactive | inhibition (PBMC [17]): Active | inhibition (PBMC [18]): Active
